Data from ChEMBL document CHEMBL5303300, “EUbOPEN Chemogenomics Library - Multiplex” (2023).
“And” between values parts separate entries of the source, which are not always exact repeats. Identical values can stand only once.

System: U2OS
Test: Multiplex assay against U2OS
Format: toxicity, cell-based
Conditions: human, number of replicates 2
How it was run: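 Live cells carried four stains from seeding: Hoechst33342, BioTracker Green Microtubule Cytoskeleton Dye, MitoTracker Red and Annexin V Alexa Fluor 680. They were imaged on a CQ1 microscope at 37°C and 5% CO2 after compound addition. Using CellPathfinder machine-learning gating, cells were split into Hoechst high-intensity objects or normal cells, normal cells into healthy, pyknosed or fragmented nuclei, and pyknosed cells into mitotic or apoptotic; tubulin, mitochondrial-mass and membrane-permeability phenotypes are per cents of healthy-nucleus cells.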

[1] = 12 h, 1 µM, compound concentration 1 uM
[2] = 12 h, 10 µM, compound concentration 10 uM
[3] = 24 h, 1 µM, compound concentration 1 uM
[4] = 24 h, 10 µM, compound concentration 10 uM
[5] = 48 h, 1 µM, compound concentration 1 uM
[6] = 48 h, 10 µM, compound concentration 10 uM

SMILES: Cn1ncc(NC(=O)c2nc(-c3c(F)cccc3F)sc2N)c1N1CC[C@@H](N)[C@H](F)CC1
- Population Apoptotic (%) [1]: 55% and 77%
- Population Healthy Nuclei (%) [1]: 46% and 79%
- Population Hoechst High Intensity Objects (%) [1]: 0%
- Population Mitochondria Different-Phenotype (%) [1]: 0%
- Population Normal (%) [1]: 100%
- Population Pyknosed Nuclei (%) [1]: 19%
- Population Tubulin-Different-Phenotype (%) [1]: 50% and 77%
- Population Apoptotic (%) [2]: 73% and 69%
- Population Healthy Nuclei (%) [2]: 22% and 53%
- Population Hoechst High Intensity Objects (%) [2]: 0%
- Population Mitochondria Different-Phenotype (%) [2]: 0% and 18%
- Population Normal (%) [2]: 98% and 99%
- Population Pyknosed Nuclei (%) [2]: 44% and 24%
- Population Tubulin-Different-Phenotype (%) [2]: 38% and 39%
- Population Apoptotic (%) [3]: 50% and 89%
- Population Healthy Nuclei (%) [3]: 48% and 85%
- Population Hoechst High Intensity Objects (%) [3]: 0%
- Population Mitochondria Different-Phenotype (%) [3]: 8%
- Population Normal (%) [3]: 100% and 99%
- Population Pyknosed Nuclei (%) [3]: 16% and 7%
- Population Tubulin-Different-Phenotype (%) [3]: 62% and 80%
- Population Apoptotic (%) [4]: 90% and 86%
- Population Mitochondria Different-Phenotype (%) [4]: 33%
- Population Normal (%) [4]: 98% and 100%
- Population Pyknosed Nuclei (%) [4]: 49% and 31%
- Population Tubulin-Different-Phenotype (%) [4]: 33% and 56%
- Total Cell Count [4]: 64 and 190
- Population Apoptotic (%) [5]: 84% and 66%
- Population Healthy Nuclei (%) [5]: 90% and 65%
- Population Hoechst High Intensity Objects (%) [5]: 0%
- Population Mitochondria Different-Phenotype (%) [5]: 7%
- Population Normal (%) [5]: 100%
- Population Pyknosed Nuclei (%) [5]: 5%
- Population Tubulin-Different-Phenotype (%) [5]: 84% and 49%
- Population Apoptotic (%) [6]: 96% and 93%
- Population Healthy Nuclei (%) [6]: 21% and 44%
- Population Hoechst High Intensity Objects (%) [6]: 0%
- Population Mitochondria Different-Phenotype (%) [6]: 25% and 19%
- Population Normal (%) [6]: 100%
- Population Pyknosed Nuclei (%) [6]: 53% and 36%
- Population Tubulin-Different-Phenotype (%) [6]: 41% and 57%

SMILES: CC(C)N(CCCCOCC(=O)NS(C)(=O)=O)c1cnc(-c2ccccc2)c(-c2ccccc2)n1 [SELEXIPAG]
- Population Apoptotic (%) [1]: 100% and 38%
- Population Fragmented Nuclei (%) [1]: 14% and 4%
- Population Healthy Nuclei (%) [1]: 76% and 84%
- Population Hoechst High Intensity Objects (%) [1]: 0%
- Population Membrane Permeable-Phenotype (%) [1]: 0% and 1%
- Population Mitochondria Different-Phenotype (%) [1]: 6% and 0%
- Population Normal (%) [1]: 100% and 99%
- Population Pyknosed Nuclei (%) [1]: 9% and 11%
- Population Tubulin-Different-Phenotype (%) [1]: 81% and 85%
- Population Apoptotic (%) [2]: 33% and 45%
- Population Fragmented Nuclei (%) [2]: 11% and 3%
- Population Healthy Nuclei (%) [2]: 82% and 88%
- Population Hoechst High Intensity Objects (%) [2]: 0%
- Population Membrane Permeable-Phenotype (%) [2]: 2% and 1%
- Population Mitochondria Different-Phenotype (%) [2]: 0%
- Population Mitotic Cells (%) [2]: 66% and 54%
- Population Normal (%) [2]: 100% and 99%
- Population Pyknosed Nuclei (%) [2]: 6% and 8%
- Population Tubulin-Different-Phenotype (%) [2]: 97% and 87%
- Population Apoptotic (%) [3]: 50% and 46%
- Population Fragmented Nuclei (%) [3]: 5% and 2%
- Population Healthy Nuclei (%) [3]: 88% and 89%
- Population Hoechst High Intensity Objects (%) [3]: 0%
- Population Membrane Permeable-Phenotype (%) [3]: 3% and 1%
- Population Mitochondria Different-Phenotype (%) [3]: 0%
- Population Mitotic Cells (%) [3]: 50% and 53%
- Population Normal (%) [3]: 100%
- Population Pyknosed Nuclei (%) [3]: 5% and 8%
- Population Tubulin-Different-Phenotype (%) [3]: 84% and 91%
- Population Apoptotic (%) [4]: 75% and 46%
- Population Healthy Nuclei (%) [4]: 73% and 89%
- Population Hoechst High Intensity Objects (%) [4]: 0%
- Population Membrane Permeable-Phenotype (%) [4]: 0% and 1%
- Population Mitochondria Different-Phenotype (%) [4]: 0%
- Population Mitotic Cells (%) [4]: 25% and 53%
- Population Normal (%) [4]: 100% and 99%
- Population Pyknosed Nuclei (%) [4]: 6%
- Population Tubulin-Different-Phenotype (%) [4]: 100% and 94%
- Population Apoptotic (%) [5]: 22% and 50%
- Population Healthy Nuclei (%) [5]: 67% and 94%
- Population Hoechst High Intensity Objects (%) [5]: 0%
- Population Membrane Permeable-Phenotype (%) [5]: 0% and 1%
- Population Mitochondria Different-Phenotype (%) [5]: 0%
- Population Mitotic Cells (%) [5]: 77% and 50%
- Population Normal (%) [5]: 100%
- Population Tubulin-Different-Phenotype (%) [5]: 85% and 93%
- Population Apoptotic (%) [6]: 36% and 56%
- Population Fragmented Nuclei (%) [6]: 6% and 4%
- Population Healthy Nuclei (%) [6]: 83% and 90%
- Population Hoechst High Intensity Objects (%) [6]: 0%
- Population Membrane Permeable-Phenotype (%) [6]: 1%
- Population Mitochondria Different-Phenotype (%) [6]: 0%
- Population Mitotic Cells (%) [6]: 63% and 43%
- Population Normal (%) [6]: 100% and 99%
- Population Pyknosed Nuclei (%) [6]: 9% and 4%
- Population Tubulin-Different-Phenotype (%) [6]: 97% and 94%

SMILES: CCN1CCN(Cc2ccc(C(=O)Nc3ccc(C)c(Oc4ccc5c(c4)CC(=O)N5)c3)cc2C(F)(F)F)CC1.Cl.Cl
- Population Apoptotic (%) [1]: 50%
- Population Healthy Nuclei (%) [1]: 82% and 64%
- Population Hoechst High Intensity Objects (%) [1]: 0% and 3%
- Population Membrane Permeable-Phenotype (%) [1]: 0%
- Population Mitochondria Different-Phenotype (%) [1]: 4% and 0%
- Population Mitotic Cells (%) [1]: 50%
- Population Normal (%) [1]: 100% and 96%
- Population Pyknosed Nuclei (%) [1]: 12% and 19%
- Population Tubulin-Different-Phenotype (%) [1]: 60% and 40%
- Population Apoptotic (%) [2]: 42% and 45%
- Population Fragmented Nuclei (%) [2]: 15% and 8%
- Population Healthy Nuclei (%) [2]: 57% and 69%
- Population Hoechst High Intensity Objects (%) [2]: 1% and 0%
- Population Membrane Permeable-Phenotype (%) [2]: 33% and 14%
- Population Mitochondria Different-Phenotype (%) [2]: 46%
- Population Mitotic Cells (%) [2]: 57% and 54%
- Population Normal (%) [2]: 98% and 100%
- Population Pyknosed Nuclei (%) [2]: 26% and 22%
- Population Tubulin-Different-Phenotype (%) [2]: 83% and 81%
- Population Apoptotic (%) [3]: 66% and 63%
- Population Fragmented Nuclei (%) [3]: 5% and 2%
- Population Healthy Nuclei (%) [3]: 71% and 81%
- Population Hoechst High Intensity Objects (%) [3]: 2% and 0%
- Population Membrane Permeable-Phenotype (%) [3]: 0%
- Population Mitochondria Different-Phenotype (%) [3]: 7% and 3%
- Population Mitotic Cells (%) [3]: 33% and 36%
- Population Normal (%) [3]: 97% and 100%
- Population Pyknosed Nuclei (%) [3]: 23% and 15%
- Population Tubulin-Different-Phenotype (%) [3]: 51% and 64%
- Population Apoptotic (%) [4]: 65% and 64%
- Population Fragmented Nuclei (%) [4]: 12% and 8%
- Population Healthy Nuclei (%) [4]: 54% and 64%
- Population Hoechst High Intensity Objects (%) [4]: 0%
- Population Membrane Permeable-Phenotype (%) [4]: 29% and 26%
- Population Mitochondria Different-Phenotype (%) [4]: 76% and 74%
- Population Mitotic Cells (%) [4]: 35%
- Population Normal (%) [4]: 100%
- Population Pyknosed Nuclei (%) [4]: 32% and 27%
- Population Tubulin-Different-Phenotype (%) [4]: 61% and 86%
- Population Apoptotic (%) [5]: 78% and 66%
- Population Fragmented Nuclei (%) [5]: 4% and 1%
- Population Healthy Nuclei (%) [5]: 72% and 85%
- Population Hoechst High Intensity Objects (%) [5]: 1% and 0%
- Population Membrane Permeable-Phenotype (%) [5]: 4% and 1%
- Population Mitochondria Different-Phenotype (%) [5]: 2% and 1%
- Population Mitotic Cells (%) [5]: 21% and 33%
- Population Normal (%) [5]: 98% and 99%
- Population Pyknosed Nuclei (%) [5]: 22% and 13%
- Population Tubulin-Different-Phenotype (%) [5]: 59% and 70%
- Population Apoptotic (%) [6]: 83% and 80%
- Population Fragmented Nuclei (%) [6]: 9% and 10%
- Population Healthy Nuclei (%) [6]: 29% and 49%
- Population Hoechst High Intensity Objects (%) [6]: 1% and 0%
- Population Membrane Permeable-Phenotype (%) [6]: 66% and 31%
- Population Mitochondria Different-Phenotype (%) [6]: 60% and 81%
- Population Mitotic Cells (%) [6]: 16% and 19%
- Population Normal (%) [6]: 98% and 99%
- Population Pyknosed Nuclei (%) [6]: 60% and 40%
- Population Tubulin-Different-Phenotype (%) [6]: 80% and 81%

SMILES: CN(C)CCN(Cc1ccc(-c2ccc(CNCCc3ccccc3)cc2)cc1)C(=O)CCC1CCCC1.Cl.Cl
- Population Apoptotic (%) [1]: 77% and 66%
- Population Fragmented Nuclei (%) [1]: 17% and 9%
- Population Healthy Nuclei (%) [1]: 55% and 78%
- Population Hoechst High Intensity Objects (%) [1]: 0%
- Population Membrane Permeable-Phenotype (%) [1]: 0% and 6%
- Population Mitochondria Different-Phenotype (%) [1]: 36% and 27%
- Population Mitotic Cells (%) [1]: 22% and 33%
- Population Normal (%) [1]: 100%
- Population Pyknosed Nuclei (%) [1]: 26% and 11%
- Population Tubulin-Different-Phenotype (%) [1]: 42% and 43%
- Population Apoptotic (%) [2]: 100% and 99%
- Population Fragmented Nuclei (%) [2]: 7% and 5%
- Population Healthy Nuclei (%) [2]: 11% and 13%
- Population Hoechst High Intensity Objects (%) [2]: 0% and 2%
- Population Membrane Permeable-Phenotype (%) [2]: 100%
- Population Mitochondria Different-Phenotype (%) [2]: 100% and 88%
- Population Mitotic Cells (%) [2]: 0%
- Population Normal (%) [2]: 100% and 97%
- Population Pyknosed Nuclei (%) [2]: 80% and 81%
- Population Tubulin-Different-Phenotype (%) [2]: 100% and 88%
- Population Apoptotic (%) [3]: 78% and 64%
- Population Fragmented Nuclei (%) [3]: 10% and 23%
- Population Healthy Nuclei (%) [3]: 73% and 44%
- Population Hoechst High Intensity Objects (%) [3]: 0%
- Population Membrane Permeable-Phenotype (%) [3]: 7% and 5%
- Population Mitochondria Different-Phenotype (%) [3]: 39% and 57%
- Population Mitotic Cells (%) [3]: 21% and 35%
- Population Normal (%) [3]: 100%
- Population Pyknosed Nuclei (%) [3]: 16% and 32%
- Population Tubulin-Different-Phenotype (%) [3]: 44% and 36%
- Population Apoptotic (%) [4]: 100% and 96%
- Population Healthy Nuclei (%) [4]: 3% and 6%
- Population Hoechst High Intensity Objects (%) [4]: 0% and 3%
- Population Membrane Permeable-Phenotype (%) [4]: 100%
- Population Mitochondria Different-Phenotype (%) [4]: 100% and 88%
- Population Mitotic Cells (%) [4]: 0% and 3%
- Population Normal (%) [4]: 100% and 96%
- Population Pyknosed Nuclei (%) [4]: 76% and 87%
- Population Tubulin-Different-Phenotype (%) [4]: 100% and 88%
- Population Apoptotic (%) [5]: 80% and 83%
- Population Fragmented Nuclei (%) [5]: 26% and 10%
- Population Healthy Nuclei (%) [5]: 34% and 70%
- Population Hoechst High Intensity Objects (%) [5]: 0%
- Population Mitotic Cells (%) [5]: 20% and 16%
- Population Normal (%) [5]: 100%
- Population Pyknosed Nuclei (%) [5]: 40% and 18%
- Population Tubulin-Different-Phenotype (%) [5]: 58% and 62%
- Population Apoptotic (%) [6]: 93% and 97%
- Population Fragmented Nuclei (%) [6]: 8% and 14%
- Population Hoechst High Intensity Objects (%) [6]: 0% and 1%
- Population Membrane Permeable-Phenotype (%) [6]: 100%
- Population Mitochondria Different-Phenotype (%) [6]: 100%
- Population Mitotic Cells (%) [6]: 6% and 2%
- Population Normal (%) [6]: 100% and 98%
- Population Pyknosed Nuclei (%) [6]: 66% and 80%
- Population Tubulin-Different-Phenotype (%) [6]: 100%
